Data from article PMC7265153 (The Journal of infection, 2019).
≈ marks a conversion by molar mass, not a printed value. Where “and” joins values, the source holds several entries; their conditions need not be identical. Identical values can stand only once. Like-named read-outs stand apart in the source and are kept apart here. Where a SMILES comes first, the peptide text is derived from it. Bridges are numbered along the chain shown (N, C = ends). [ ]: non-standard residue; d: D form. The star is where a group is joined. X1 = CC[C@H](C)CCCCC(=O)*; Dab = NCC[C@H](N)C(=O)O

Experiments:
P. aeruginosa [1] = type: cell-based; settings: Pseudomonas aeruginosa
Procedure, shortened: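 Extremely drug-resistant clinical isolates from patients with urinary tract infection. Species identification and susceptibility testing were done by microdilution on the automated breakpoint panel for non-fermenting Gram-negative bacteria. Colistin MIC was determined by microdilution in cation-adjusted Mueller-Hinton broth, with isolates scored susceptible at MIC ≤ 2 mg/L per CLSI.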

P. aeruginosa [2] = settings: study performed in Spain; cited from earlier work
XDR P. aeruginosa [3] = test: Plasma AUC/MIC, fAUC/MIC of formed colistin and attainment of PK/PD targets; type: in vivo, human
MDR-GNB = settings: cited from earlier work
Acute kidney injury = type: in vivo, human; settings: for AKI at EOT: F (Failure) / AKI at EOT: I (Injury) / AKI at EOT: R (Risk): among patients with AKI
[4] = in vivo; cited from earlier work
[5] = cited from earlier work
XDR P. aeruginosa [6] = type: in vivo, human
XDR P. aeruginosa [7] = type: cell-based, Pseudomonas aeruginosa
[8] = CMS ≥ 6 million IU/day (n = 12)
[9] = included patients with clinical failure (n = 2)
[10] = all patients, RIFLE class among patients with AKI

NCC[C@H](O)C(=O)N[C@@H]1C[C@H](N)[C@@H](O[C@H]2O[C@H](CN)[C@@H](O)[C@H](O)[C@H]2O)[C@H](O)[C@H]1O[C@H]1O[C@H](CO)[C@@H](O)[C@H](N)[C@H]1O [amikacin]
MIC (P. aeruginosa [1]): 16 µg/mL (≈ 27.3 µM)

CC(C)(O/N=C(\C(=O)N[C@@H]1C(=O)N2C(C(=O)[O-])=C(C[n+]3ccccc3)CS[C@H]12)c1csc(N)n1)C(=O)O [ceftazidime]
MIC (P. aeruginosa [1]): 16 µg/mL (≈ 29.3 µM)

CC[C@H](C)CCCCC(=O)N[C@@H](CCN)C(=O)N[C@H](C(=O)N[C@@H](CCN)C(=O)N[C@H]1CCNC(=O)[C@H]([C@@H](C)O)NC(=O)[C@H](CCN)NC(=O)[C@H](CCN)NC(=O)[C@H](CC(C)C)NC(=O)[C@@H](CC(C)C)NC(=O)[C@H](CCN)NC1=O)[C@@H](C)O [colistin] (X1-[Dab]T[Dab][Dab][Dab][dL]L[Dab][Dab]T; lactam 4-C)
MIC50/90 values (P. aeruginosa [2]): 2 mg/L (≈ 1.71 µM)
patients with microbiological clearance who had reached an AUC/MIC of 60 mg·h/L (XDR P. aeruginosa [3]; 7/19 patients): 36.8%
patients with pyelonephritis reaching Css,avg above 2.5 mg/L (XDR P. aeruginosa [3]; 9 patients diagnosed with pyelonephritis): none of them reached a Css,avg above 2.5 mg/L
patients with pyelonephritis achieving AUC/MIC > 60 mg·h/L (XDR P. aeruginosa [3]; 9 patients diagnosed with pyelonephritis, 1 patient): 11.1%
AUC/MIC > 60 mg∙h/L (XDR P. aeruginosa [3]; CMS < 3 million IU/day (n = 6)): 2 (33.3) n (%)
AUC/MIC > 60 mg∙h/L (XDR P. aeruginosa [3]; CMS ≥ 3 million IU/day (n = 9)): 1 (11.1) n (%)
AUC/MIC > 60 mg∙h/L (XDR P. aeruginosa [3]; [8]): 5 (41.7) n (%)
AUC/MIC > 60 mg∙h/L (XDR P. aeruginosa [3]; CMS ≥ 9 million IU/day (n = 6)): 3 (50) n (%)
AUC/MIC ≥ 60 mg∙h/L (XDR P. aeruginosa [3]; all patients n = 33): 11 (33.3) n (%)
fAUC/MIC (XDR P. aeruginosa [3]; all patients n = 33, unbound fraction 0.5, mean ± standard deviation, SD): 30.2 ± 28.2
fAUC/MIC (XDR P. aeruginosa [3]; included patients with clinical cure (n = 31), median (interquartile range)): 21.5 (5.04–124.8)
Css > 2,5 mg/L (XDR P. aeruginosa [3]; [9]): 1 (50) 1 (50) n (%)
fAUC/MIC (XDR P. aeruginosa [3]; included patients with clinical failure (n = 2), median (interquartile range)): 47.4 (7.44–87.4)
Css > 2,5 mg/L (XDR P. aeruginosa [3]; patients treated with colistin alone, clinical cure (n=17)): 1 (5.9) n (%)
fAUC/MIC (XDR P. aeruginosa [3]; patients treated with colistin alone, clinical cure (n=17), median (interquartile range)): 16.8 (4.8–81.6)
fAUC/MIC (XDR P. aeruginosa [3]; patients with AKI at EOT (n = 10), median (interquartile range)): 48.4 (14.4–124.8)
fAUC/MIC (XDR P. aeruginosa [3]; patients without AKI at EOT (n = 23), median (interquartile range)): 13.7 (4.8–58.1)
clinical cure rate in patients diagnosed with UTI (MDR-GNB; retrospective study, low-dose colistin): 83.3%
Odds ratio (95% CI) of Css for nephrotoxicity at EOT (Acute kidney injury; multivariate logistic regression, P = 0.074): 4.36 (0.86–20)
Css,avg associated with a higher risk of AKI at EOT [4]: > 2.42 mg/L
rate of colistin-associated nephrotoxicity [4]: 40–50%
patients with colistin in urine much higher than in plasma ([5]; 11 of 12 patients treated with CMS): 91.7%
concentrations of formed colistin in urine ([5]; 12 patients treated with CMS, maximum): up to 95.4 mg/L
concentrations of formed colistin in plasma ([5]; 12 patients treated with CMS, median (IQR <0.2–1.4 mg/L)): 0.9 mg/L
half-life ([5]; assumed for reaching steady state): approximately 14 h
unbound fraction for colistin in human plasma ([5]; human plasma): 0.5
emergence of colistin-resistant isolates (XDR P. aeruginosa [6]; during the next 30 days after treatment): no colistin-resistant isolates were detected
MIC50 (XDR P. aeruginosa [7]): 0.5 mg/L (≈ 0.428 µM)
MIC90 (XDR P. aeruginosa [7]): 2 mg/L (≈ 1.71 µM)

C[C@@H](O)[C@H]1C(=O)N2C(C(=O)O)=C(S[C@@H]3CN[C@H](C(=O)N(C)C)C3)[C@H](C)[C@H]12 [meropenem]
MIC (P. aeruginosa [1]): ≥ 8 µg/mL

Colistimethate sodium [CMS]
Clinical cure (MDR-GNB; 13 patients with UTI caused by XDR P. aeruginosa): 84.6%
rate of clinical cure in UTI caused by MDR-GNB (MDR-GNB; recent clinical studies): 50 to 92%
AKI at EOT (Acute kidney injury; CMS < 3 million IU/day (n = 6)): 2 (33.3) n (%)
AKI at EOT: F (Failure) (Acute kidney injury; CMS < 3 million IU/day (n = 6)): 0 (0) n (%)
AKI at EOT: I (Injury) (Acute kidney injury; CMS < 3 million IU/day (n = 6)): 1 (50) n (%)
AKI at EOT: R (Risk) (Acute kidney injury; CMS < 3 million IU/day (n = 6)): 1 (50) n (%)
AKI at EOT (Acute kidney injury; CMS ≥ 3 million IU/day (n = 9)): 3 (33.3) n (%)
AKI at EOT: F (Failure) (Acute kidney injury; CMS ≥ 3 million IU/day (n = 9)): 1 (33.3) n (%)
AKI at EOT: I (Injury) (Acute kidney injury; CMS ≥ 3 million IU/day (n = 9)): 2 (66.6) n (%)
AKI at EOT: R (Risk) (Acute kidney injury; CMS ≥ 3 million IU/day (n = 9)): 0 (0) n (%)
AKI at EOT (Acute kidney injury; [8]): 4 (33.3) n (%)
AKI at EOT: F (Failure) (Acute kidney injury; [8]): 0 (0) n (%)
AKI at EOT: I (Injury) (Acute kidney injury; [8]): 3 (75) n (%)
AKI at EOT: R (Risk) (Acute kidney injury; [8]): 1 (25) n (%)
AKI at EOT (Acute kidney injury; CMS ≥ 9 million IU/day (n = 6)): 1 (16.7) n (%)
AKI at EOT: F (Failure) (Acute kidney injury; CMS ≥ 9 million IU/day (n = 6)): 1 (100) n (%)
AKI at EOT: I (Injury) (Acute kidney injury; CMS ≥ 9 million IU/day (n = 6)): 0 (0) n (%)
AKI at EOT: R (Risk) (Acute kidney injury; CMS ≥ 9 million IU/day (n = 6)): 0 (0) n (%)
AKI at the end of treatment (Acute kidney injury; all patients n = 33, RIFLE criteria): 10 (30.3%) n (%) and 10 (30.3) n (%)
AKI at the end of treatment: F (Failure) (Acute kidney injury; [10]): 2 (22.2) n (%)
AKI at the end of treatment: I (Injury) (Acute kidney injury; [10]): 5 (55.5) n (%)
AKI at end of treatment (Acute kidney injury; included patients with clinical cure (n = 31)): 9 (29) n (%)
AKI at end of treatment (Acute kidney injury; [9]): 1 (50) n (%)
CMS dose eliminated in the urine [5]: 60–70%
rate of CMS conversion into colistin ([5]; young volunteers, single dose of 1 million IU (80 mg) CMS): 30%
CMS excreted in urine ([5]; young volunteers, single dose of 1 million IU (80 mg) CMS, on average): 70%
Clinical cure in patients with pyelonephritis (XDR P. aeruginosa [6]; 9 patients diagnosed with pyelonephritis, six (66.7%) on combined therapy): All of them achieved clinical cure
Microbiological clearance (XDR P. aeruginosa [6]; 23 patients with microbiological follow up): 19 (82.6) n (%)
Clinical cure (XDR P. aeruginosa [6]; CMS < 3 million IU/day (n = 6)): 6 (100) n (%)
Clinical cure (XDR P. aeruginosa [6]; CMS ≥ 3 million IU/day (n = 9)): 8 (88.9) n (%)
Clinical cure (XDR P. aeruginosa [6]; [8]): 11 (91.7) n (%)
Clinical cure (XDR P. aeruginosa [6]; CMS ≥ 9 million IU/day (n = 6)): 6 (100) n (%)
Clinical cure (XDR P. aeruginosa [6]; all patients n = 33 (42.4% on combined antibiotic therapy)): 31 (93.9) n (%)
